Measurements: ChEMBL document CHEMBL4680204, “Tariquidar-related triazoles as potent, selective and stable inhibitors of ABCG2 (BCRP)” (Eur J Med Chem, 2020)

Key:
[1] = Cytotoxicity against human MCF7/Topo cells assessed as reduction in cell viability up to 1 uM by crystal violet staining based assay
How it was run: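 MCF-7/Topo cells kept in 550 nM topotecan, seeded at 1500/well and attached overnight, then exposed to compounds (DMSO 0.1% vehicle; vinblastine 300 nM as reference cytostatic) for varying periods, 8 wells per concentration. Fixed with 2% glutardialdehyde, stained with 0.02% crystal violet, dye redissolved in 70% EtOH, A580 read. Corrected T/C from treated, growth-control and t0 absorbances.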

ABCC1 (MRP1) [2] = target: T1, ABCC1 (MRP1) (Homo sapiens, UniProt P33527); test: Inhibition of human ABCC1 transfected in MDCK2-MRP1 cells up to 100 uM using calcein-AM as substrate measured after 1 hr by fluorescence assay relative to control; assay type: cell-based; details: probe calcein-AM
T1 sequence (P33527 whole entry): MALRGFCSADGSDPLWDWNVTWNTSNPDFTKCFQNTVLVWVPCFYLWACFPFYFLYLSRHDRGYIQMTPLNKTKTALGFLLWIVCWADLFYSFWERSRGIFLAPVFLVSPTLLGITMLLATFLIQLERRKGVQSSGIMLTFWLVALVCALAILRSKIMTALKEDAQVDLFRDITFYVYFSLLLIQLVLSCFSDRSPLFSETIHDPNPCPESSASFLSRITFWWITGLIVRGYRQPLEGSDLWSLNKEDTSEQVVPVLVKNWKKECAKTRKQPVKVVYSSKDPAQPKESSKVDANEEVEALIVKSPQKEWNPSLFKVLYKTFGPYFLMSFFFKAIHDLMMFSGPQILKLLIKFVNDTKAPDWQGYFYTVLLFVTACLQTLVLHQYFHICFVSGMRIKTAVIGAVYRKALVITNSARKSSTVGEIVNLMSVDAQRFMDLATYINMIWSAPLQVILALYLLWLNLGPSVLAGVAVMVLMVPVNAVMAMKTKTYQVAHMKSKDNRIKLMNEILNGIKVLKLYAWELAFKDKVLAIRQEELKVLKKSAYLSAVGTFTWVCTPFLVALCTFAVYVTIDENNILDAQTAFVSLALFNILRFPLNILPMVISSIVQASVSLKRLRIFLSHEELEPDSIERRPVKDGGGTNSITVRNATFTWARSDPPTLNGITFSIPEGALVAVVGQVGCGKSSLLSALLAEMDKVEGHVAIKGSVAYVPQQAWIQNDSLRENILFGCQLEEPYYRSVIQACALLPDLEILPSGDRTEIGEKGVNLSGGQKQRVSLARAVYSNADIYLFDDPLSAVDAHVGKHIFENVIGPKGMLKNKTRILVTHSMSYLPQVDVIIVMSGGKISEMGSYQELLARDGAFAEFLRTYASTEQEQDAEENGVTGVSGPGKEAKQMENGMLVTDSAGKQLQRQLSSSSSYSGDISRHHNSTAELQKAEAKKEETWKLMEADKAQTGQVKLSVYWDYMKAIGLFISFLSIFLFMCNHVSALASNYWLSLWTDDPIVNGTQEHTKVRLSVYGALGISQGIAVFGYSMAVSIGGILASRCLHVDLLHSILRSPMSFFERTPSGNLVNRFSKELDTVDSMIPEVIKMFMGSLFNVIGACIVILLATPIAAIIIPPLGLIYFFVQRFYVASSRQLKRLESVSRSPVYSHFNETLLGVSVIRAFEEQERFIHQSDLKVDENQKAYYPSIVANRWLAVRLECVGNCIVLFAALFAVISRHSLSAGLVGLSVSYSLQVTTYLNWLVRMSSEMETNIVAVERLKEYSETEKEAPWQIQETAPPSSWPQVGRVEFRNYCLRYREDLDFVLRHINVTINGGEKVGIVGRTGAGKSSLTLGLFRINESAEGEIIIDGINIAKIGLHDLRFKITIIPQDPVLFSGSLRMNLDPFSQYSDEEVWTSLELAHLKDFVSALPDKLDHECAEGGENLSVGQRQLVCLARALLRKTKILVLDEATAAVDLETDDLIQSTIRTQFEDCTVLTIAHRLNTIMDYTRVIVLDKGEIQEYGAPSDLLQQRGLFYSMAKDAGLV
How it was run: (§1)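 MDCK.2 cells transfected with human ABCC1, 20,000/well, attached overnight, washed with HEPES buffer pH 7.4, then 1 h at 37 °C with 0.5 µM calcein-AM, BSA, Pluronic and compounds, in triplicate. PFA-fixed, read at 485/535 nm.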

ABCC1 (MRP1) [3] = target: T1, ABCC1 (MRP1); test: Inhibition of human ABCC1 transfected in MDCK2-MRP1 cells using calcein-AM as substrate measured after 1 hr by fluorescence assay relative to reversan; assay type: cell-based; details: MDCK2-MRP1 cells transfected with human ABCC1, probe calcein-AM, read-out: Imax; how it was run: as §1
[4] = target: T2, Broad substrate specificity ATP-binding cassette transporter ABCG2 (Homo sapiens, UniProt Q9UNQ0); test: Inhibition of ABCG2 in topotecan-cultured human MCF7 cells using Hoechst 33342 as substrate measured after 2 hrs by fluorescence assay; assay type: cell-based
T2 sequence (Q9UNQ0 whole entry): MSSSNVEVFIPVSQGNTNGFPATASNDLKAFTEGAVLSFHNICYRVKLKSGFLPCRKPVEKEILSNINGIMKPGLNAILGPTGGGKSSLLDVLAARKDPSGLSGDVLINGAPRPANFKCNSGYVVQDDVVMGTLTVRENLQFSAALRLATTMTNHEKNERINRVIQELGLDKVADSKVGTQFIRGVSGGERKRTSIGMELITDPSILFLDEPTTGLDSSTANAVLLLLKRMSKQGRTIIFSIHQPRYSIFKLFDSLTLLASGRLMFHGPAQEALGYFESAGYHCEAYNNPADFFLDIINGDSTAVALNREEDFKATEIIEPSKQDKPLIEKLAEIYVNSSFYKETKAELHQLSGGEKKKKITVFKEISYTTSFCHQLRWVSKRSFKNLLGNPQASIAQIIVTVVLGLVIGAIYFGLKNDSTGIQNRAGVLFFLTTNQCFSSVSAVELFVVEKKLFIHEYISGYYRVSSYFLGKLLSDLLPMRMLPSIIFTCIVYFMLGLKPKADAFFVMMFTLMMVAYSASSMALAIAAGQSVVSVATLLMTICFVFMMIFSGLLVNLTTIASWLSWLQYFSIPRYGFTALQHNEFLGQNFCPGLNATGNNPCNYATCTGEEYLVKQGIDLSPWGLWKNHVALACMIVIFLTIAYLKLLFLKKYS

[5] = target: Multidrug resistance-associated protein 1 (Homo sapiens, UniProt P33527); test: Inhibition of human ABCC1 transfected in MDCK2-MRP1 cells using calcein-AM as substrate measured after 1 hr by fluorescence assay; assay type: cell-based
Sequence of Multidrug resistance-associated protein 1 (P33527 whole entry): as the sequence (P33527 whole entry) above
How it was run: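 MDCK.2 cells transfected with human ABCC1, 20,000/well, attached overnight, washed with HEPES buffer pH 7.4, then 1 h at 37 °C with 0.5 µM calcein-AM, BSA, Pluronic and compounds, in triplicate.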

ABCG2 (Homo sapiens) [6] = test: Inhibition of sulfasalazine-stimulated ABCG2 ATPase activity (unknown origin) expressed in baculovirus infected Sf9 insect cells using ATP as substrate measured after 1 hr by colorimetric assay relative to FTC; details: probe ATP, read-out: Imax
ABCG2 = target: T3, ABCG2 (Homo sapiens, UniProt Q9UNQ0); test: Inhibition of ABCG2 in topotecan-cultured human MCF7 cells using Hoechst 33342 as substrate measured after 2 hrs by fluorescence assay relative to FTC; assay type: cell-based; details: probe Hoechst 33342, read-out: Imax
T3 sequence (Q9UNQ0 whole entry): T2 sequence (Q9UNQ0 whole entry)

[7] = target: T2, Broad substrate specificity ATP-binding cassette transporter ABCG2; test: Inhibition of sulfasalazine-stimulated ABCG2 ATPase activity (unknown origin) expressed in baculovirus infected Sf9 insect cells using ATP as substrate measured after 1 hr by colorimetric assay
ABCG2 (Homo sapiens) [8] = test: Activation of ABCG2 ATPase activity (unknown origin) expressed in baculovirus infected Sf9 insect cells using ATP as substrate measured after 1 hr by colorimetric assay relative to sulfasalazine; details: probe ATP
ABCB1 = ABCB1 (Homo sapiens, UniProt P08183); test: Inhibition of ABCB1 in human KB-V1 cells using calcein-AM as substrate measured after 10 mins by fluorescence assay relative to tariquidar; assay type: cell-based; details: probe calcein-AM, read-out: Imax
Sequence of ABCB1 (P08183 whole entry): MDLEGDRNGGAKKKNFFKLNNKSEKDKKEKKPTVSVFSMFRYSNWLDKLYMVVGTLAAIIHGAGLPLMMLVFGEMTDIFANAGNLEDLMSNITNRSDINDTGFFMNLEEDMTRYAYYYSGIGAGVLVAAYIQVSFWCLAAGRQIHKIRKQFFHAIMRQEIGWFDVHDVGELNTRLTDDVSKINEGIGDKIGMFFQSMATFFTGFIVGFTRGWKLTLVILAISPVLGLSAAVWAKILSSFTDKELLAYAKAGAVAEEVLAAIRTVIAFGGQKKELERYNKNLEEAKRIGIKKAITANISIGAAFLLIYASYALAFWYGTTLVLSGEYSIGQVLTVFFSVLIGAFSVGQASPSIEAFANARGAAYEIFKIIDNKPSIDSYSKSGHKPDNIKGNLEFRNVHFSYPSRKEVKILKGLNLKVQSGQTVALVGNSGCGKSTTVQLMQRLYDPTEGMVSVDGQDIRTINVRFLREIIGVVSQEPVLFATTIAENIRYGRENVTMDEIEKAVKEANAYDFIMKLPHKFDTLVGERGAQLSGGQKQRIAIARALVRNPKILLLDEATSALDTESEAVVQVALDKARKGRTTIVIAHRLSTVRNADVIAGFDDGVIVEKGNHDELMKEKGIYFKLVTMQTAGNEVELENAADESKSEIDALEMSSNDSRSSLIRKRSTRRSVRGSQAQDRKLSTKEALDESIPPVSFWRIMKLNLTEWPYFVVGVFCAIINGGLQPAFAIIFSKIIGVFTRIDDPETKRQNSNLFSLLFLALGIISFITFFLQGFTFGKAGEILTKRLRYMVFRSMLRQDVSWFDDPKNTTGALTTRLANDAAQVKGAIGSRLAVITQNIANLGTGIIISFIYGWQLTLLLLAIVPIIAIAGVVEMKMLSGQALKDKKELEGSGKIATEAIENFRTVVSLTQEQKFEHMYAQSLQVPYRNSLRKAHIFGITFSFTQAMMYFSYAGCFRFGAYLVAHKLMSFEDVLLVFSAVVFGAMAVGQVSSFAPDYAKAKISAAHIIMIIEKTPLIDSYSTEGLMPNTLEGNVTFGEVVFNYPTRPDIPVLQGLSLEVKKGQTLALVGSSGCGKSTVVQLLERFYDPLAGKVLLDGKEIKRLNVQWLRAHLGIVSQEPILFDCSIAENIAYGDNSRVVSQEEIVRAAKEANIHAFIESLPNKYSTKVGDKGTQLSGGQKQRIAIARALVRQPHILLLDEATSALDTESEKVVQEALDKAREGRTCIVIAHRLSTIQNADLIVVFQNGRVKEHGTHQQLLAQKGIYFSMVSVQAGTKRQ
How it was run: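 KB-V1 cells kept in 330 nM vinblastine, 20,000/well, attached overnight, washed with HEPES loading buffer pH 7.4, then 10 min at 37 °C with 0.5 µM calcein-AM, BSA, Pluronic F-127 and rising compound concentrations, in triplicate. PFA-fixed, PBS-washed, fluorescence read at 485/535 nm.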

[9] = target: ATP-dependent translocase ABCB1 (Homo sapiens, UniProt P08183); test: Inhibition of ABCB1 in human KB-V1 cells using calcein-AM as substrate measured after 10 mins by fluorescence assay; assay type: cell-based
Sequence of ATP-dependent translocase ABCB1 (P08183 whole entry): as above

ABCG2 (Homo sapiens) [10] = test: Activation of ABCG2 ATPase activity (unknown origin) expressed in baculovirus infected Sf9 insect cells using ATP as substrate measured after 1 hr by colorimetric assay; details: probe ATP
[11] = Cytotoxicity against human MCF7/Topo cells assessed as reduction in cell viability at 10 uM by crystal violet staining based assay
How it was run: (§2)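 MCF-7/Topo cells kept in 550 nM topotecan, seeded at 1500 cells/well, attached overnight. Compound added next day (0.1% DMSO vehicle; vinblastine 300 nM positive control), 8 wells per concentration. Long-term kinetic incubation with plates fixed in 2% glutardialdehyde at several time points. Crystal violet stain redissolved in 70% EtOH, A580 read; corrected T/C (%) calculated against t0 absorbance.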

[12] = Cytotoxicity against human MCF7/Topo cells assessed as reduction in cell viability up to 3 uM by crystal violet staining based assay; how it was run: as §2

| SMILES | inhibition at 1 h (ABCC1 (MRP1) [2]) [%] | IC50 [4] [nM] | Emax at 2 h (ABCG2) [%] | IC50 [7] [nM] | Emax at 1 h (ABCG2 (Homo sapiens) [8]) [%] | Emax at 10 min, 10 µM (ABCB1) [%] | IC50 ([9]; read-out: IC50) [nM] | IC50 ([9]; kb-v1) | other results |
| --- | --- | --- | --- | --- | --- | --- | --- | --- | --- |
| CCC(=O)c1ccc(-c2cn(-c3ccc(CCN4CCc5cc(OC)c(OC)cc5C4)cc3)nn2)cc1NC(=O)c1ccc2ccccc2n1 | ≤ 10 |  |  |  |  |  |  |  | Activity [1]: Non-Toxic |
| COc1ccc2[nH]cc(CCNC(=O)c3cc(=O)c4c(OCc5ccc(Br)cc5)cccc4o3)c2c1 |  | 707 | 109 | 745 | 0 | > 11 |  |  | Emax at 1 h, 30 µM (ABCC1 (MRP1) [3]): 15%; IC50 [5]: 3600 nM; Emax at 1 h (ABCG2 (Homo sapiens) [6]): 113% |
| COC(=O)c1ccc(-c2cn(-c3ccc(CCN4CCc5ccccc5C4)cc3)nn2)cc1NC(=O)c1ccc2ccccc2n1 | ≤ 10 |  |  |  |  | ≥ 11 | ≥ 38300 |  |  |
| COc1cc2c(cc1OC)CN(CCc1ccc(NC(=O)c3cc(OC)c(OC)cc3NC(=O)c3cnc4ccccc4c3)cc1)CC2 | ≤ 10 | 6220 | 72 | ≥ 1180 |  |  | 356 |  |  |
| COC(=O)c1ccc(-c2cn(-c3ccc(CCN4CCc5cc(OC)c(OC)cc5C4)cc3)nn2)cc1NC(=O)c1ccc2ccccc2n1 | ≤ 10 |  |  |  |  |  |  | Not Active |  |
| COCCOCCOCCOc1cc2c(cc1OC)CCN(Cc1ccc(-n3cc(-c4ccc(C(=O)OC)c(NC(=O)c5ccc6ccccc6n5)c4)nn3)cc1)C2 | ≤ 10 | 153 | 85 |  |  | ≥ 21 | ≥ 25000 |  |  |
| COc1ccc(/C(C#N)=C/c2ccc(N3CCC(O)CC3)s2)cc1OC |  | 3350 | 106 |  | 99 | ≥ 53 | ≥ 65500 |  | Emax at 1 h, 30 µM (ABCC1 (MRP1) [3]): ≥ 81%; IC50 [5]: ≥ 39800 nM; EC50 at 1 h (ABCG2 (Homo sapiens) [10]): 327 nM |
| COc1ccc2c3c([nH]c2c1)[C@H](CC(C)C)N1C(=O)[C@H](CCC(=O)OC(C)(C)C)NC(=O)[C@@H]1C3 |  |  |  |  |  | ≥ 11 |  |  | Emax at 1 h, 30 µM (ABCC1 (MRP1) [3]): 29%; Activity [11]: Toxic; Activity [12]: Non-Toxic |
| COc1ccc(C(=O)N2CCc3c([nH]c4ccccc34)C2c2ccc(Cl)c(Cl)c2)cc1 (stereo not drawn) | ≤ 10 | 1110 | 111 | 226 | -37 |  |  | Not Active | Emax at 1 h (ABCG2 (Homo sapiens) [6]): 141%; EC50 at 1 h (ABCG2 (Homo sapiens) [10]): 134 nM |
| COc1cc2c(cc1OC)CN(CCc1ccc(-n3cc(-c4ccc(C(=O)C(C)C)c(NC(=O)c5ccc6ccccc6n5)c4)nn3)cc1)CC2 |  | 295 | 90 |  |  | ≥ 24 | ≥ 21800 |  | Emax at 1 h, 30 µM (ABCC1 (MRP1) [3]): ≥ 14%; IC50 [5]: ≥ 19000 nM |
| COc1ccc2c3c([nH]c2c1)[C@H](C=C(C)C)N1C(=O)[C@@H]2CCCN2C(=O)[C@@H]1C3 [FUMITREMORGIN] | ≤ 10 | 1480 |  | 1810 | -20 |  |  | Not Active | EC50 at 1 h (ABCG2 (Homo sapiens) [10]): 412 nM |
| COC(=O)c1ccc(C(=O)Nc2ccc(CCN3CCc4cc(OC)c(OC)cc4C3)cc2)cc1NC(=O)c1ccc2ccccc2n1 | ≤ 10 | 101 | 99 | 294 | -27 | ≥ 14 | ≥ 12100 |  | Emax at 1 h (ABCG2 (Homo sapiens) [6]): 105%; EC50 at 1 h (ABCG2 (Homo sapiens) [10]): 105 nM |
| COc1cc2c(cc1OC)CN(CCc1ccc(-n3cc(-c4ccc(C(C)=O)c(NC(=O)c5ccc6ccccc6n5)c4)nn3)cc1)CC2 | ≤ 10 |  |  |  |  |  |  | Not Active |  |
| COC(=O)c1ccc(-c2cn(-c3ccc(CN4CCc5cc(OC)c(OC)cc5C4)cc3)nn2)cc1NC(=O)c1ccc2ccccc2n1 | ≤ 10 |  |  |  |  | ≥ 25 | ≥ 10700 |  |  |
| COc1ccc(CCNC(=O)c2cc(=O)c3c(OCc4ccccc4)cccc3o2)cc1OC | ≤ 10 |  |  |  |  |  |  | Not Active |  |
| COCCOCCOCCOc1cc2c(cc1OC)CCN(CCc1ccc(-n3cc(-c4ccc(C(=O)OC)c(NC(=O)c5ccc6ccccc6n5)c4)nn3)cc1)C2 | ≤ 10 | 144 | 86 |  |  | 80 | 1620 |  |  |
